Assay results from different studies.
Each line is one published result; the experiments were not run side by side.
Target: Serine/threonine-protein kinase PLK3 (PLK3, Homo sapiens, UniProt Q9H4B4)

SMILES | read-out | method | concentration | remaining binding
N[C@@H]1CCN(c2nccc(-c3cnn4ncccc34)n2)C1 | binding |  | 1 µM | 100%
CS(=O)(=O)c1cc(C2(NC(=O)c3cncc4c3cnn4-c3ccc(F)cc3)CC2)ccn1 | cell-free assay | competition with immobilised ligand | 1 µM | 68%
N#Cc1ccccc1CSc1nnc2c(n1)[nH]c1ccccc12 | binding | competition with immobilised ligand | 10 µM | 100%
O=C(NCCCN1CCOCC1)c1ccc(Nc2ncc(Cl)c(-c3ccc(Cl)s3)n2)cc1 | binding | competition with immobilised ligand | 1 µM | 7.8%
c1cnn2ncc(-c3ccnc(N4CCC45COC5)n3)c2c1 | binding |  | 1 µM | 79%
COc1ccc2cc(OCC3(C(=O)O)CN(C(=O)c4ccc(F)cc4)C3)ccc2c1 | cell-free assay | competition with immobilised ligand | 1 µM | 95%
F[C@@H]1CCN(c2nccc(-c3cnn4ncccc34)n2)C1 | binding |  | 1 µM | 87%
C[C@@H](c1ccc(-n2cnc3c(N)ncnc32)cc1)N1CCc2nn(C)c(Cc3ccccc3)c2C1=O | binding | competition with immobilised ligand | 0.1 µM | 76%
COc1cnc(Nc2cccc(S(N)(=O)=O)c2)nc1N1CCN(c2ccccc2)CC1 | binding | competition with immobilised ligand | 1 µM | 95%
C[C@H]1CCN(c2nccc(-c3cnn4ncccc34)n2)C1 | binding |  | 1 µM | 75%
CCN1CCN(Cc2ccc(C(=O)Nc3ccc(C)c(Oc4ccc5c(c4)CC(=O)N5)c3)cc2C(F)(F)F)CC1 | binding | competition with immobilised ligand | 1 µM | 100%
FC(F)(F)Oc1cccc(-c2cnc3ccc(-c4ccncc4)nn23)c1 | cell-free assay | competition with immobilised ligand | 5 µM | 63%
C[C@H](c1ccnc(Nc2nc3ccc(-c4cc(N(C)C)ncn4)cc3[nH]2)c1)N1CCN(C(=O)CC(F)(F)F)CC1 | cell-free assay | competition with immobilised ligand | 0.1 µM | 100%
O=C(Nc1c[nH]nc1C(=O)NC1CCNCC1)c1cc(F)cc(F)c1 | binding | competition with immobilised ligand | 1 µM | 86%
O=C(c1ccc(Nc2ncc(Cl)c(-c3ccc(Cl)s3)n2)cc1)N1CCC(N2CCCC2)CC1 | binding | competition with immobilised ligand | 1 µM | 31%
C[C@H](c1ccc(F)cc1)N(Cc1cccc(C(=O)O)c1)C(=O)c1cnc2ccccc2c1 | cell-free assay | competition with immobilised ligand | 1 µM | 100%
